AHR act: activators of human aryl hydrocarbon receptor. AHR-responsive luciferase reporter cells, luminescence. activation, % at 5 µM. actives 2.5% (n = 320,000). P35869; in the data active means activation above about 47%;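 further: 0% = vehicle wells and 100% = reference agonist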
MC4R barr agon: agonists of human melanocortin 4 receptor (MC4R) beta-arrestin. P32245. activation, % at 8.9 µM. actives 0.98% (n = 360,000). U2OS MC4R beta-arrestin complementation, luminescence; percent of melanotan II response, DMSO zero;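 active means activation above a per-plate cutoff, the mean activation of sample wells on that plate plus 3 SD, cut at about 8% in these data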
m5-HT2A agonist: activates the mouse 5-HT2A serotonin receptor; P35363; CHO-K1 mHTR2A beta-arrestin complementation, luminescence; percent of 30 µM serotonin response; AID 624169; actives 0.66% (n = 360,000); activation, % at 7.6 µM;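 active means activation above a run cutoff, the mean activation of all tested compounds plus 3 SD, cut at about 14% in these data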;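 further: 0% = plate median of compound wells and 100% = 30 µM serotonin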
Target sequence (P35363 whole entry, looked up): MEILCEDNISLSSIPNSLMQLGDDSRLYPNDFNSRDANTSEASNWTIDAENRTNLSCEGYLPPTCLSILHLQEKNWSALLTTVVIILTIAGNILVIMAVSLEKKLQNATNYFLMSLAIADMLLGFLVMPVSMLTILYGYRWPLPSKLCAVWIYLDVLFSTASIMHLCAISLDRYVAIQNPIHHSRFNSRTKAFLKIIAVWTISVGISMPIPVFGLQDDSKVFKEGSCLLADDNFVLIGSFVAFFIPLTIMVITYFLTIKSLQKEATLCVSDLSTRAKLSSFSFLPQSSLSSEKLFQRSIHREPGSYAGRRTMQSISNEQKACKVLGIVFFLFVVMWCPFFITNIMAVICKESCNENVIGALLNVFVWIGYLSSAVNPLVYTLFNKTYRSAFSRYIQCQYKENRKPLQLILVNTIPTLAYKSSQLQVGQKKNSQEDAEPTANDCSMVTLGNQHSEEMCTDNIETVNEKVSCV
FXN GAA850 act: activators of GAA850 frataxin (FXN) promoter | actives 0.56% (n = 360,000) | activation, % at 6 µM | HEK293 lucGAA850 FXN promoter luciferase reporter, 24 h; percent of 10 µM SAHA response;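 active means activation above the average of all compounds screened plus 3 SD, cutoff fixed separately per campaign, cut at about 7.5% in these data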;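 further: 0% = DMSO wells and 100% = 10 µM SAHA wells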
MC4R antag cAMP: blocks human MC4R cAMP signaling | P32245 | MC4R-expressing cells, MTII-stimulated cAMP, LANCE TR-FRET | inhibition, % at 6.5 µM | actives 0.48% (n = 360,000);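 active means inhibition above its plate's cutoff, the mean of tested wells on that plate plus 3 SD, cut at about 29% in these data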;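 further: 0% = Melanotan II alone and 100% = Melanotan II plus saturating MCL0020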
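System: U2OS cells stably expressing human melanocortin 4 receptor (MC4R). Reagent: Melanotan II challenge after compound preincubation. Doses: 6.5 µM. Times: 30-min compound, 1-h challenge, 1-h detection, room temperature. Measured by: TR-FRET with Eu-cAMP and labeled anti-cAMP, 671 nm. Replicates: singlicate.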
OPRM1 ag: activates human mu opioid receptor in HTR2A counterscreen | actives 5.3% (n = 2,300) | U2OS OPRM1 beta-arrestin PathHunter, luminescence; DMSO 0%, DAMGO 9.3 µM 100% | activation, % at 9.3 µM | shares compounds with m5-HT2A agonist;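 active means mean activation above the mean of DMSO-only wells plus 3 SD, cut at about 0.5% in these data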
m5-HT2A ag conf: mouse HTR2A agonism confirmed. CHO-K1 PathHunter beta-arrestin recruitment, luminescence; DMSO 0%, 30 µM serotonin 100%. shares compounds with m5-HT2A agonist. activation, % at 7.6 µM. actives 19% (n = 2,300);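 active means mean activation across triplicates above the hit threshold derived in the original primary screen, cut at about 15% in these data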
Active calls of the source: *. Shown are actives, neighbours in structure and some others; about 4.7% of the full set was active somewhere.

What do the screens show for `Cc1cccc(OCC(O)CN2CC2)c1` (stereo not given)?
MC4R barr agon: 0; m5-HT2A agonist: 2; FXN GAA850 act: 0; MC4R antag cAMP: 6

Results for O=[N+]([O-])[N-][n+]1cnn(Cc2ccc(Cl)cc2)c1 ?
AHR act: 1; MC4R barr agon: -3; m5-HT2A agonist: 6; FXN GAA850 act: 0; MC4R antag cAMP: 1

Results for O=C(COc1ccc(Br)cc1)N1CCN(Cc2c[nH]c3ccccc23)CC1 ?
AHR act: 14; MC4R barr agon: 0; m5-HT2A agonist: 56*; FXN GAA850 act: 5; MC4R antag cAMP: 8; OPRM1 ag: 0; m5-HT2A ag conf: 28*

Results for CCC1(c2ccccc2)C(=O)N(COC)C(=O)N(COC)C1=O ?
AHR act: -1; MC4R barr agon: 1; m5-HT2A agonist: -1; FXN GAA850 act: 0; MC4R antag cAMP: 8

What do the screens show for `Cc1cc(N2CCNCC2)nc2ccccc12`?
AHR act: 1; MC4R barr agon: 0; m5-HT2A agonist: 14; FXN GAA850 act: -1; MC4R antag cAMP: -4

What do the screens show for `Cn1cccc1CNCCc1ccc(F)cc1`?
AHR act: 8; MC4R barr agon: -1; m5-HT2A agonist: 7; FXN GAA850 act: 2; MC4R antag cAMP: 3

Results for Clc1cccc(CNCCc2c[nH]c3ccccc23)c1 ?
AHR act: -2; MC4R barr agon: 1; m5-HT2A agonist: 42*; FXN GAA850 act: 4; MC4R antag cAMP: -2; OPRM1 ag: 0; m5-HT2A ag conf: 19*

What do the screens show for `CCOP(=O)(OCC)C(O)c1ccc(Br)cc1` (stereo not given)?
AHR act: 1; MC4R barr agon: -1; m5-HT2A agonist: -3; FXN GAA850 act: 0; MC4R antag cAMP: 12

How did FC(F)(F)c1ccc(CNCCc2c[nH]c3ccccc23)cc1 do in these assays?
AHR act: 5; MC4R barr agon: 3; m5-HT2A agonist: 2; FXN GAA850 act: 3; MC4R antag cAMP: 1

How did Cc1ccc(S(=O)(=O)N2Cc3cc(-c4cccc(F)c4)ccc3-n3nncc3C2)cc1 do in these assays?
m5-HT2A agonist: 0

Results for O=S(=O)(c1ccc(Cl)cc1)N1Cc2ccccc2-n2nncc2C1 ?
MC4R barr agon: 2; m5-HT2A agonist: 0; FXN GAA850 act: 0; MC4R antag cAMP: -1

Results for O=C1C=CC(=O)C=C1 ?
AHR act: -2; MC4R barr agon: 0; m5-HT2A agonist: 35*; FXN GAA850 act: 1; MC4R antag cAMP: 13; OPRM1 ag: 0.9*; m5-HT2A ag conf: 3

How did COc1ccc(-c2ccc3c(c2)CN(C(=O)NC2CCCCC2)Cc2cnnn2-3)cc1 do in these assays?
m5-HT2A agonist: -7

How did Cc1[nH]c2c(C(F)(F)F)cccc2c1CCN do in these assays?
AHR act: 27; MC4R barr agon: -1; m5-HT2A agonist: 48*; FXN GAA850 act: -1; MC4R antag cAMP: 3; OPRM1 ag: -1; m5-HT2A ag conf: 32*

What do the screens show for `COc1ccc2c3c1OC1C(O)C=CC4[C@@H](C2)N(C)CC[C@]314` (stereo not given in full)?
AHR act: -1; MC4R barr agon: -1; m5-HT2A agonist: 6; FXN GAA850 act: 0; MC4R antag cAMP: 14

What do the screens show for `CN1C[C@H](CO)C[C@@H]2c3cccc4[nH]cc(c34)C[C@H]21`?
AHR act: 0; MC4R barr agon: 0; m5-HT2A agonist: 23*; FXN GAA850 act: -2; MC4R antag cAMP: 6; OPRM1 ag: 0; m5-HT2A ag conf: 113*

Results for CCCN1CCc2cccc3c2[C@H]1Cc1ccc(O)c(O)c1-3 ?
AHR act: 1; MC4R barr agon: 0; m5-HT2A agonist: 62*; FXN GAA850 act: -2; MC4R antag cAMP: -9; OPRM1 ag: 1.4*; m5-HT2A ag conf: 136*

How did COC(=O)C1=C(c2ccc(-c3ccccc3)c(F)c2)C[C@@H]2CC[C@H]1N2C(=O)N1CCOCC1 do in these assays?
AHR act: -1; MC4R barr agon: 1; m5-HT2A agonist: -10; FXN GAA850 act: -7; MC4R antag cAMP: 9

How did COC(=O)C1=C(c2cccc(OCc3ccccc3)c2)C[C@@H]2CC[C@H]1N2C(=O)NCc1ccc([N+](=O)[O-])cc1 do in these assays?
AHR act: -1; MC4R barr agon: 0; m5-HT2A agonist: 6; FXN GAA850 act: -5; MC4R antag cAMP: 11

Results for COc1ccc(CCNCc2sccc2C)cc1OC ?
AHR act: 6; MC4R barr agon: 1; m5-HT2A agonist: 32*; FXN GAA850 act: 1; MC4R antag cAMP: 10; OPRM1 ag: 0; m5-HT2A ag conf: 9

What do the screens show for `NC1CCc2cc(O)c(O)cc2C1` (stereo not given)?
AHR act: 2; MC4R barr agon: 0; m5-HT2A agonist: 58*; FXN GAA850 act: 3; MC4R antag cAMP: -13; OPRM1 ag: 0; m5-HT2A ag conf: 153*

How did N#Cc1c(Br)n(C2OC(CO)C(O)C2O)c2ncnc(N)c12 (stereo not given) do in these assays?
MC4R barr agon: -3; m5-HT2A agonist: 51*; FXN GAA850 act: 0; MC4R antag cAMP: -3; OPRM1 ag: 0; m5-HT2A ag conf: 100*

What do the screens show for `CCCCC1(CC)COP(=O)(OCC(Cl)(Cl)Cl)OC1` (stereo not given)?
MC4R barr agon: 0; m5-HT2A agonist: 20*; FXN GAA850 act: 2; MC4R antag cAMP: 1; OPRM1 ag: 0; m5-HT2A ag conf: -3

How did C[C@H](N)CN1CCc2ccc(Br)cc21 do in these assays?
AHR act: 41; MC4R barr agon: 0; m5-HT2A agonist: 49*; FXN GAA850 act: 1; MC4R antag cAMP: 1; OPRM1 ag: -1; m5-HT2A ag conf: 36*

What do the screens show for `Cc1ccc(NC2=NCCCS2)c(C)c1C`?
AHR act: 2; MC4R barr agon: -3; m5-HT2A agonist: 19*; FXN GAA850 act: 0; MC4R antag cAMP: 1; OPRM1 ag: 0; m5-HT2A ag conf: 15*

What do the screens show for `CCCCn1c(O)c(C(=O)/C=C/c2ccc3c(c2)OCO3)c(=O)[nH]c1=O`?
AHR act: -1; MC4R barr agon: 0; m5-HT2A agonist: 27*; FXN GAA850 act: 1; MC4R antag cAMP: 1; OPRM1 ag: -1; m5-HT2A ag conf: -2

Results for CCOC(=O)c1ccc(NC(=O)N2C[C@@H]3C[C@@H](C2)c2cccc(=O)n2C3)cc1 ?
AHR act: 0; MC4R barr agon: -2; m5-HT2A agonist: 25*; FXN GAA850 act: 0; MC4R antag cAMP: 11; OPRM1 ag: 0; m5-HT2A ag conf: -2

High-throughput results deposited in PubChem BioAssay by The Scripps Research Institute Molecular Screening Center.
